Results as given in paper PMC8223195 (Molecular Diversity, 2021).

Assays:
hCoV-229E = type: cell-based, human corona virus 229E; conditions: for EC50: (*) mean of three independent experiments ± SEM
LN-229 (glioblastoma) = test: IncuCyte real-time proliferation assay, LN-229; type: cell-based; conditions: LN-229, 72 h
[1] = test system: Capan-1 (pancreatic adenocarcinoma); test: IncuCyte real-time proliferation assay, Capan-1; type: cell-based
[2] = test system: HCT-116 (colorectal carcinoma); test: IncuCyte real-time proliferation assay, HCT-116; type: cell-based; conditions: HCT-116, 72 h
[3] = test system: NCI-H460 (lung carcinoma); test: IncuCyte real-time proliferation assay, NCI-H460; type: cell-based; conditions: NCI-H460, 72 h
[4] = test system: DND-41 (acute lymphoblastic leukemia); test: IncuCyte real-time proliferation assay, DND-41; type: cell-based
[5] = test system: HL-60 (acute myeloid leukemia); test: IncuCyte real-time proliferation assay, HL-60; type: cell-based; conditions: HL-60, 72 h
[6] = test system: K-562 (chronic myeloid leukemia); test: IncuCyte real-time proliferation assay, K-562; type: cell-based
[7] = test system: Z-138 (non-Hodgkin lymphoma); test: IncuCyte real-time proliferation assay, Z-138; type: cell-based; conditions: Z-138, 72 h
[8] = test system: peripheral blood mononuclear cells (PBMCs); test: In vitro apoptosis induction assay in PBMC; type: cell-based; conditions: 72 h
In short: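 Counter-screen on normal PBMCs from two healthy donors. Cells were exposed to graded test-compound concentrations with Caspase-3/7 Green Reagent added. Activated intracellular caspase-3/7 cleaves the reagent at its DEVD motif, marking apoptotic cells. Propidium iodide staining separated dead from live cells. Read-out: numbers of apoptotic and dead cells.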

[9] = test system: alpha-tubulin in HEp-2 cells; test: Tubulin immune fluorescence staining in HEp-2 cells; type: cell-based, human; conditions: HEp-2 cells treated for 3 h
[10] = * mean of two independent experiments ± SEM
[11] = Capan-1, 72 h, * mean of two independent experiments ± SEM
[12] = DND-41, 72 h, * mean of two independent experiments ± SEM
[13] = K-562, 72 h, * mean of two independent experiments ± SEM

| SMILES | EC50 (hCoV-229E) | IC50 (LN-229 (glioblastoma); [10]) | IC50 [1, 11] | IC50 [2, 10] | IC50 [3, 10] | IC50 [4, 12] | IC50 [5, 10] | IC50 [6, 13] | IC50 [7, 10] | CC50 (HEL 299 cells) | also measured |
| --- | --- | --- | --- | --- | --- | --- | --- | --- | --- | --- | --- |
| Cc1ccc(C(=O)C2Sc3nnc(-n4nc(C)cc4C)n3NC2c2ccccc2Br)cc1 (racemic) [Compound 5f, ( ±)-(6-(2-Bromophenyl)-3-(3,5-dimethyl-1H-pyrazol-1-yl)-6,7-dihydro-5H-[1,2,4]triazolo[3,4-b][1,3,4]thiadiazin-7-yl)(p-tolyl)methanone] | 3.2 ± 1.8 µM | > 100 µM | > 100 µM | > 100 µM | > 100 µM | > 100 µM | > 100 µM | > 100 µM | > 100 µM | > 100 µM | selectivity index (hCoV-229E): favorable selectivity indexes |
| Cc1ccc(C(=O)C2Sc3nnc(-n4nc(C)cc4C)n3NC2c2ccc(C)cc2)cc1 (racemic) [Compound 5b, ( ±)-(3-(3,5-Dimethyl-1H-pyrazol-1-yl)-6-(p-tolyl)-6,7-dihydro-5H-[1,2,4]triazolo[3,4-b][1,3,4]thiadiazin-7-yl)(p-tolyl)methanone] | 4.7 ± 0.5 µM | 47.1 µM | 57.5 µM | 67.8 µM | > 100 µM | 39.3 µM | 50.9 µM | 10.4 µM | 48.4 µM | 81.5 µM | selectivity index (hCoV-229E): favorable selectivity indexes |
| Cc1cc(C)n(-c2nnc3n2NC(c2ccco2)C(C(=O)c2ccc([N+](=O)[O-])cc2)S3)n1 (racemic) [Compound 5t, ( ±)-(3-(3,5-Dimethyl-1H-pyrazol-1-yl)-6-(furan-2-yl)-6,7-dihydro-5H-[1,2,4]triazolo[3,4-b][1,3,4]thiadiazin-7-yl)(4-nitrophenyl)methanone] | > 100 µM | 62.7 µM | > 100 µM | > 100 µM | > 100 µM | > 100 µM | 74.5 µM | 79.3 µM | 49.5 µM | > 100 µM | – |
| COc1ccc(C2=C(C(=O)c3ccc([N+](=O)[O-])cc3)Sc3nnc(-n4nc(C)cc4C)n3N2)c(OC)c1 [Compound 5p, ( ±)-(6-(2,4-dimethoxyphenyl)-3-(3,5-dimethyl-1H-pyrazol-1-yl)-5H-[1,2,4]triazolo[3,4-b][1,3,4]thiadiazin-7-yl)(4-nitrophenyl)methanone] | > 100 µM | > 100 µM | > 100 µM | > 100 µM | > 100 µM | > 100 µM | > 100 µM | > 100 µM | > 100 µM | > 100 µM | – |
| Cc1cc(C)n(-c2nnc3n2NC(c2ccc([N+](=O)[O-])cc2)C(C(=O)c2ccc([N+](=O)[O-])cc2)S3)n1 (racemic) [Compound 5c, ( ±)-(3-(3,5-Dimethyl-1H-pyrazol-1-yl)-6-(4-nitrophenyl)-6,7-dihydro-5H-[1,2,4]triazolo[3,4-b][1,3,4]thiadiazin-7-yl)(4-nitrophenyl)methanone] | 24.4 µM | > 100 µM | > 100 µM | > 100 µM | > 100 µM | > 100 µM | > 100 µM | > 100 µM | > 100 µM | > 100 µM | – |
| Cc1cc(C)n(-c2nnc3n2NC(c2cc(F)c(F)c(F)c2)C(C(=O)c2ccccc2)S3)n1 (racemic) [5 k, ( ±)-(3-(3,5-Dimethyl-1H-pyrazol-1-yl)-6-(3,4,5-trifluorophenyl)-6,7-dihydro-5H-[1,2,4]triazole [3,4-b][1,3,4]thiadiazin-7-yl)(phenyl)methanone] | > 100 µM | > 100 µM | > 100 µM | > 100 µM | > 100 µM | > 100 µM | > 100 µM | > 100 µM | > 100 µM | > 100 µM | – |
| COc1cc(C2Nn3c(nnc3-n3nc(C)cc3C)SC2C(=O)c2ccccc2)cc(OC)c1OC (racemic) [5 m, ( ±)-(3-(3,5-Dimethyl-1H-pyrazol-1-yl)-6-(3,4,5-trimethoxyphenyl)-6,7-dihydro-5H-[1,2,4]triazole [3,4-b][1,3,4]thiadiazin-7-yl)(phenyl)methanone] | 95.7 µM | > 100 µM | > 100 µM | > 100 µM | > 100 µM | > 100 µM | > 100 µM | > 100 µM | > 100 µM | > 100 µM | – |
| Cc1cc(C)n(-c2nnc3n2NC(c2ccc(Cl)cc2)C(C(=O)c2ccc(Br)cc2)S3)n1 (racemic) [5 g, ( ±)-(4-Bromophenyl)(6-(4-chlorophenyl)-3-(3,5-dimethyl-1H-pyrazol-1-yl)-6,7-dihydro-5H-triazolo[3,4-b][1,3,4]thiadiazin-7-yl)methanone] | > 100 µM | > 100 µM | > 100 µM | > 100 µM | > 100 µM | > 100 µM | > 100 µM | > 100 µM | > 100 µM | > 100 µM | – |
| COc1ccc(C(=O)C2Sc3nnc(-n4nc(C)cc4C)n3NC2c2ccccc2Cl)cc1 (racemic) [Compound 5n, ( ±)-(6-(2-Chlorophenyl)-3-(3,5-dimethyl-1H-pyrazol-1-yl)-6,7-dihydro-5H-[1,2,4]triazolo[3,4-b][1,3,4]thiadiazin-7-yl)(4-methoxyphenyl)methanone] | > 100 µM | 68.3 µM | 63.1 µM | > 100 µM | > 100 µM | 91.7 µM | 71.2 µM | 53.2 µM | 53.9 µM | > 100 µM | – |
| CC(=O)O[C@@]12CO[C@@H]1C[C@H](O)[C@@]1(C)C(=O)[C@H](O)C3=C(C)[C@@H](OC(=O)[C@H](O)[C@@H](NC(=O)OC(C)(C)C)c4ccccc4)C[C@@](O)([C@@H](OC(=O)c4ccccc4)[C@H]21)C3(C)C [Docetaxel, reference compound] | – | – | – | – | – | – | – | – | – | – | IC50 (LN-229 (glioblastoma); Homo sapiens): 0.0087 ± 0.0004 µM; IC50 ([1]; Homo sapiens, CAPAN-1, 72 h): 0.0042 ± 0.0021 µM; IC50 ([2]; Homo sapiens): 0.0009 ± 0.0008 µM; IC50 ([3]; Homo sapiens): 0.0038 ± 0.0029 µM; IC50 ([4]; DND41, 72 h): 0.0033 ± 0.0014 µM; IC50 ([5]; Homo sapiens): 0.0023 ± 0.0003 µM; IC50 ([6]; Homo sapiens, K562, 72 h): 0.0037 ± 0.0003 µM; IC50 ([7]; Homo sapiens): 0.0011 ± 0.0008 µM |
| Cc1ccc(C(=O)C2Sc3nnc(-n4nc(C)cc4C)n3NC2c2ccco2)cc1 (racemic) [Compound 5r, ( ±)-(3-(3,5-Dimethyl-1H-pyrazol-1-yl)-6-(furan-2-yl)-6,7-dihydro-5H-[1,2,4]triazolo[3,4-b] [1,3,4]thiadiazin-7-yl)(p-tolyl)methanone] | > 100 µM | 43.9 µM | 54.3 µM | 69 µM | 47 µM | 70.2 µM | 54 µM | 23.5 µM | 50.2 µM | > 100 µM | – |
| CN[C@@H]1C[C@H]2O[C@@](C)([C@@H]1OC)n1c3ccccc3c3c4c(c5c6ccccc6n2c5c31)C(=O)NC4 [STS, staurosporine, reference compound] | – | – | – | – | – | – | – | – | – | – | IC50 (LN-229 (glioblastoma); Homo sapiens): 0.0229 ± 0.0021 µM; IC50 ([1]; Homo sapiens, CAPAN-1, 72 h): 0.0007 ± 0.0002 µM |
| Cc1ccc(C(=O)C2Sc3nnc(-n4nc(C)cc4C)n3NC2c2cc(F)c(F)c(F)c2)cc1 (racemic) [Compound 5j, ( ±)-(3-(3,5-Dimethyl-1H-pyrazol-1-yl)-6-(3,4,5-trifluorophenyl)-6,7-dihydro-5H-[1,2,4]triazole [3,4-b][1,3,4]thiadiazin-7-yl)(p-tolyl)methanone] | > 100 µM | 2.7 ± 0.2 µM | 2.3 ± 0.2 µM | 2.5 ± 0.09 µM | 56 µM | 2.4 ± 0.4 µM | 13 ± 2.8 µM | 3.4 ± 0.2 µM | 1.9 ± 0.03 µM | 23.8 µM | viability of normal PBMCs ([8]; PBMC from two healthy donors, 100 to 0.16 µM): did not inhibit the viability; number of apoptotic and dead cells ([8]; PBMC, 100 µM, caspase-3/7 and PI): small increase in the number of apoptotic and dead cells; polymerization of tubulin [9]: inhibit the polymerization of tubulin in a dose-dependent manner |
| Cc1cc(C)n(-c2nnc3n2NC(c2cccs2)C(C(=O)c2ccc([N+](=O)[O-])cc2)S3)n1 (racemic) [5 s, ( ±)-(3-(3,5-Dimethyl-1H-pyrazol-1-yl)-6-(thiophen-2-yl)-6,7-dihydro-5H-[1,2,4]triazolo[3,4-b][1,3,4]thiadiazin-7-yl)(4-nitrophenyl)methanone] | > 100 µM | > 100 µM | > 100 µM | > 100 µM | > 100 µM | > 100 µM | > 100 µM | > 100 µM | > 100 µM | > 100 µM | – |
| Cc1cc(C)n(-c2nnc3n2NC(c2ccccc2Br)C(C(=O)c2ccc(F)cc2)S3)n1 (racemic) [Compound 5e, ( ±)-(6-(2-Bromophenyl)-3-(3,5-dimethyl-1H-pyrazol-1-yl)-6,7-dihydro-5H-[1,2,4]triazolo[3,4-b][1,3,4]thiadiazin-7-yl)(4-fluorophenyl)methanone] | > 100 µM | > 100 µM | > 100 µM | > 100 µM | > 100 µM | > 100 µM | > 100 µM | > 100 µM | > 100 µM | > 100 µM | – |
